Results reported in publication PMC7740640 (Xenobiotica; the fate of foreign compounds in biological …, 2020).
“And” between values parts separate entries of the source, which are not always exact repeats. Equal values may be shown once.

Key:
Type in all cases: in vitro ADME
CYP2B6 [1] = target: T1, CYP2B6 (Homo sapiens, UniProt P20813); assay: Projected involvement in C152 metabolism in HLM
T1 sequence (P20813 1-491): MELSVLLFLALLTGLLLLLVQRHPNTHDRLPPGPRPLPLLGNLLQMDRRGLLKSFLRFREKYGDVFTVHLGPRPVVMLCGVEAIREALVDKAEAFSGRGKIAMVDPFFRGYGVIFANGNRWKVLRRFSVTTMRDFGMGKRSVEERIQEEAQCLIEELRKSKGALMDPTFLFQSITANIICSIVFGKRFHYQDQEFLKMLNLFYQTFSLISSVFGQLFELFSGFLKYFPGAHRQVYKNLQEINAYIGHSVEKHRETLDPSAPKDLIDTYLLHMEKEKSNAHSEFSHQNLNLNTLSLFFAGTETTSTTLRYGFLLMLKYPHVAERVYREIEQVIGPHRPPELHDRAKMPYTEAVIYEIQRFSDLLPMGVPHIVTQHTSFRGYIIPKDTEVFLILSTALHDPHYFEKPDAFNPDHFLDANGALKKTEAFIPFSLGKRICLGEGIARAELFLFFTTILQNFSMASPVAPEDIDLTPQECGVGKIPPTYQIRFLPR
How it was run: (§1)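 Calculated values, no new incubations. Each of seven C152-metabolizing P450s has a fractional content in the pooled HLM P450 pool (LC-MS/MS MRM). That fraction is multiplied by its Supersome Vmax (saturation) or by its rate at 30 μM C152 from Hill or Michaelis–Menten parameters. Expected participation (% TNR) is each normalized rate divided by the sum of all seven.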

CYP1A2 [2] = target: T2, CYP1A2 (Homo sapiens, UniProt P05177); assay: C152 metabolism
T2 sequence (P05177 2-516 limits assumed): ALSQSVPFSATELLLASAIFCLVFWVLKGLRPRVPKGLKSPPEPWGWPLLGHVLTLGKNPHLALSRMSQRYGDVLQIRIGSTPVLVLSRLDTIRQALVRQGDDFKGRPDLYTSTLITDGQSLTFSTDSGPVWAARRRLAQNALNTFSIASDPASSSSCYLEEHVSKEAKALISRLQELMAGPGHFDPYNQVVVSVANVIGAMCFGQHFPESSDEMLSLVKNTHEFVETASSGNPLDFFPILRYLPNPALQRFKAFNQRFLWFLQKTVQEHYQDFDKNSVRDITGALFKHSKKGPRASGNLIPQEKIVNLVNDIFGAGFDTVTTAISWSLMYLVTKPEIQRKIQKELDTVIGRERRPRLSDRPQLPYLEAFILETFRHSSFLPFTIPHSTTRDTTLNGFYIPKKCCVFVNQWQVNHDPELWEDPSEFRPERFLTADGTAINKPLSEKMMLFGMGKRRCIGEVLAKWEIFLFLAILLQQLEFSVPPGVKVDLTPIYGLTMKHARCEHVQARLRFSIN

CYP2D6 = CYP2D6 (Homo sapiens, UniProt P10635); assay: C152 metabolism by Supersomes containing CYP2D6; settings: recombinant CYP2D6 Supersomes
CYP2A6 = CYP2A6 (Homo sapiens, UniProt P11509); assay: C152 metabolism by Supersomes containing CYP2A6; settings: recombinant CYP2A6 Supersomes
CYP1A2 [3] = target: T2, CYP1A2; assay: Formation of C151 from C152; settings: SS(1A2)
How it was run: (§2)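 Probes hold 5–20 pmol P450 in 0.1 M Na-HEPES pH 7.4 with 60 mM KCl. C152 added from 0.5 or 4 mM acetone stock; reaction started with 500 μM NADPH (final), run 5 min at 30 °C with shaking. Quenched with isopropanol containing phenacetin internal standard, then centrifuged. C151 quantified by reverse-phase LC with ESI-positive MRM MS/MS (m/z 230.16→157.2). Michaelis–Menten or Hill fit; normalized per P450 (Supersomes) or CPR (HLM).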

CYP3A4 = CYP3A4 (Homo sapiens, UniProt P08684); assay: C152 metabolism; settings: for Specific rate: CYP3A4
How it was run: (§3)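 Human P450s in Supersomes that co-express human CPR and cytochrome b5. Reaction in 0.1 M Na-HEPES pH 7.4 with 60 mM KCl, stirred at 30 °C. C152 0.1–30 μM added from acetone stock; 200 μM NADPH starts it. Fluorescence rise read at 500 nm (isosbestic, mono-demethylation step). Rate is the linear slope over 3–5 min, scaled by the C151–C152 fluorescence difference. Michaelis–Menten or Hill fit, Vmax per P450, 2–6 runs; rate at 30 μM computed from fit.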

CYP2B6 [4] = target: T1, CYP2B6; assay: Formation of C151 from C152; settings: SS(2B6)
How it was run: as §2

CYP3A5 = CYP3A5 (Homo sapiens, UniProt P20815); assay: Projected involvement in C152 metabolism in HLM
How it was run: as §1

CYP2B6 [5] = target: T1, CYP2B6; assay: C152 metabolism; settings: for Specific rate: CYP2B6
How it was run: as §3

[6] = system: human liver microsomes (HLM); assay: C152 metabolism
How it was run: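 Pooled 50-donor mixed-gender human liver microsomes. Continuous single-wavelength fluorimetry at 500 nm in 0.1 M Na-HEPES pH 7.4 with 60 mM KCl, stirred at 30 °C. C152 0.1–30 μM from acetone stock; 200 μM NADPH starts it. Linear slope over 3–5 min, scaled by the C151–C152 fluorescence difference. Normalized to CPR, measured as NADPH-dependent cytochrome c reduction rate. Michaelis–Menten or Hill fit, 2–6 runs.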

[7] = at saturation of all P450 species
[8] = C151 formed over total C152 metabolized
[9] = mol C151 formed per mol P450 per min
[10] = read-out: KM or S50 (Formation of C151, LC-MS), Michaelis-Menten fit
[11] = at 30 μM C152, calculated from fit parameters
[12] = at saturation (Vmax in Supersomes)

CYP3A4, sequence (P08684 2-503 limits assumed): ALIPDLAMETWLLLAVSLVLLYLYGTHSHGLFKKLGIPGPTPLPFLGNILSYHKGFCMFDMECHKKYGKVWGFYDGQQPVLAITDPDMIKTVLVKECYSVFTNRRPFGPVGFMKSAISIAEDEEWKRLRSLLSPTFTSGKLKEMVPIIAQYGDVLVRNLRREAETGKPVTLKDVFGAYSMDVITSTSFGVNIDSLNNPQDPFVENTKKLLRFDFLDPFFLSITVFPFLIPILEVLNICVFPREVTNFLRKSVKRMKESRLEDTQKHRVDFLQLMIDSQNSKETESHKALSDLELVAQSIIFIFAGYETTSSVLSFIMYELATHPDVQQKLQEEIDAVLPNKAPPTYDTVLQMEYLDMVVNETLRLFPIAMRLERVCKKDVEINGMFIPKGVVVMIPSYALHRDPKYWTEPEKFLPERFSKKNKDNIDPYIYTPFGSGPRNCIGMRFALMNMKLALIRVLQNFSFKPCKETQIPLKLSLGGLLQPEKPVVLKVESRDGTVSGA
CYP3A5, sequence (P20815 whole entry): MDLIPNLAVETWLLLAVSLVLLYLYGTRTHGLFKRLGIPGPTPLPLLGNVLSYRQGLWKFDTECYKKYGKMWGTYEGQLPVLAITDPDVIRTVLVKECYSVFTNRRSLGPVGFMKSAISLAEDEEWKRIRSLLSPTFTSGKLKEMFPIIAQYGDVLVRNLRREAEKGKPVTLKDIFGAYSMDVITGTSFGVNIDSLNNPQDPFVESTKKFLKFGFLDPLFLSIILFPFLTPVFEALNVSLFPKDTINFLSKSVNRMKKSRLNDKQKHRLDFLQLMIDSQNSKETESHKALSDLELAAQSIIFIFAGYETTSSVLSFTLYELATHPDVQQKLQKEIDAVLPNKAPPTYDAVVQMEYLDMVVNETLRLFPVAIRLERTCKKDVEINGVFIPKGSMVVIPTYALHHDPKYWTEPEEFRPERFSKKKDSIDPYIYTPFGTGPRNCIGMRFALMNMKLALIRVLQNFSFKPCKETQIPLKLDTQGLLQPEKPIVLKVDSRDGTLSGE
CYP2A6, sequence (P11509 whole entry): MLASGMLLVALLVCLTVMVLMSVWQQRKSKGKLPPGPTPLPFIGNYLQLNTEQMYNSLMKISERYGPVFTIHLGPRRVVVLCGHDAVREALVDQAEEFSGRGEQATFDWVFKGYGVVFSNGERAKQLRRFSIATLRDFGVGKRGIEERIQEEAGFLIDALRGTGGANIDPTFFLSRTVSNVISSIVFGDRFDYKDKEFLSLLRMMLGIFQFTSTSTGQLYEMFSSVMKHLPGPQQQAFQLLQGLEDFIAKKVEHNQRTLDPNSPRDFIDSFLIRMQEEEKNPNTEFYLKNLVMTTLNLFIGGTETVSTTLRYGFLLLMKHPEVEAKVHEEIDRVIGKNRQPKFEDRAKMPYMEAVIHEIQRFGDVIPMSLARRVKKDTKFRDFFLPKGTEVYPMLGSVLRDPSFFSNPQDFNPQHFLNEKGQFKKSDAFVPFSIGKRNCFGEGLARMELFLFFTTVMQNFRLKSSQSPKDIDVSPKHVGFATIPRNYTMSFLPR
CYP2D6, sequence (P10635 whole entry): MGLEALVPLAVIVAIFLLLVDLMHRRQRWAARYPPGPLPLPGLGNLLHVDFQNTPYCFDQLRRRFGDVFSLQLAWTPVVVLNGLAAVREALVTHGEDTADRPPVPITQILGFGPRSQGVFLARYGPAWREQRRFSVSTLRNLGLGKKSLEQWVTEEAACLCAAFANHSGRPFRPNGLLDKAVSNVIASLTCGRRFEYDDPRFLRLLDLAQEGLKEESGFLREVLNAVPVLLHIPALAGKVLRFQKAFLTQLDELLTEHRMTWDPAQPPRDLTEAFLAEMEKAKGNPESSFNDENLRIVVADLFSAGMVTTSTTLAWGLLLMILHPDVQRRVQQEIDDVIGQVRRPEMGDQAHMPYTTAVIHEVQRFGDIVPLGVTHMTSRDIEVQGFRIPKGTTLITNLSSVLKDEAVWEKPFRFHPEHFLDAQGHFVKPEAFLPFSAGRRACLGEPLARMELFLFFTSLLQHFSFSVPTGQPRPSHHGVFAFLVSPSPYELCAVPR

CN(C)c1ccc2c(C(F)(F)F)cc(=O)oc2c1 [C152, 7-Dimethylamino-4-trifluromethylcoumarin]
Normalized rate (CYP2B6 [1]; at 30 μM C152): 0.863 min⁻¹
Expected participation (CYP2B6 [1]; at 30 μM C152, % TNR): 7.10%
Normalized rate (CYP2B6 [1]; [7]): 0.914 min⁻¹
Specific rate (CYP1A2 [2]; CYP1A2, at 30 μM C152, calculated from fit parameters): 4.5 min⁻¹
Specific rate (CYP1A2 [2]; CYP1A2, at saturation (Vmax in Supersomes)): 5.0 min⁻¹
C151 formed (both methods: LC-MS/MS and scanning fluorimetry) (CYP1A2 [2]; CYP1A2, fraction in total rate of C152 metabolism): 20–25%
Vmax (C152 metabolism, fluorimetric assay) (CYP1A2 [2]; SS(1A2), mol C152 per mol P450 per min): 5.0 ± 1.1 min⁻¹
Fraction of C151 formed, Fluorimetry (CYP1A2 [2]; SS(1A2), scanning fluorimetry with PCA): 26±7%
Km (CYP1A2 [2]; read-out: KM or S50 (C152 metabolism, fluorimetric assay), SS(1A2), Michaelis-Menten fit, 30 °C, pH 7.4): 2.9 ± 1.7 µM
activity with C152 (CYP2D6): no detectable activity
activity with C152 (CYP2A6): no detectable activity
Fraction of C151 formed, LC-MS (CYP1A2 [3]; [8]): 20% and 20±2%
Vmax (Formation of C151, LC-MS) (CYP1A2 [3]; [9]): 0.98 ± 0.12 min⁻¹
Km (CYP1A2 [3]; [10]): 1.7 ± 0.6 µM
Specific rate (CYP3A4; [11]): 16.5 min⁻¹
Specific rate (CYP3A4; [12]): 17.3 min⁻¹
N, Hill coefficient (C152 metabolism, fluorimetric assay) (CYP3A4; SS(3A4)): 1.6±0.2
Vmax (C152 metabolism, fluorimetric assay) (CYP3A4; SS(3A4), mol C152 per mol P450 per min): 17 ± 3 min⁻¹
Fraction of C151 formed, Fluorimetry (CYP3A4; SS(3A4), scanning fluorimetry with PCA): 2.5±0.3%
Km (CYP3A4; read-out: KM or S50 (C152 metabolism, fluorimetric assay), SS(3A4), Hill fit (S50), 30 °C, pH 7.4): 4.5 ± 1.2 µM
Fraction of C151 formed, LC-MS (CYP2B6 [4]; [8]): 4% and 4.0±0.8%
Vmax (Formation of C151, LC-MS) (CYP2B6 [4]; [9]): 1.8 ± 0.4 min⁻¹
Km (CYP2B6 [4]; [10]): 1 ± 0.4 µM
Normalized rate (CYP3A5; at 30 μM C152): 0.074 min⁻¹
Expected participation (CYP3A5; at 30 μM C152, % TNR): 0.61%
Normalized rate (CYP3A5; [7]): 0.120 min⁻¹
Expected participation (CYP3A5; at saturation of all P450 species, % TNR): 0.91%
Specific rate (CYP2B6 [5]; [11]): 46.6 min⁻¹
Specific rate (CYP2B6 [5]; [12]): 49.3 min⁻¹
Vmax (C152 metabolism, fluorimetric assay) (CYP2B6 [5]; SS(2B6), mol C152 per mol P450 per min): 49 ± 11 min⁻¹
Fraction of C151 formed, Fluorimetry (CYP2B6 [5]; SS(2B6), scanning fluorimetry with PCA): 7.3±3.4%
Km (CYP2B6 [5]; read-out: KM or S50 (C152 metabolism, fluorimetric assay), SS(2B6), Michaelis-Menten fit, 30 °C, pH 7.4): 1.8 ± 0.2 µM
N, Hill coefficient (C152 metabolism, fluorimetric assay) [6]: 1.8±0.3
Vmax (C152 metabolism, fluorimetric assay) ([6]; normalized per concentration of CPR): 58 ± 24 min⁻¹
Km ([6]; read-out: KM or S50 (C152 metabolism, fluorimetric assay), Hill fit (S50), 30 °C, pH 7.4): 4.5 ± 1.5 µM
Fraction of C151 formed, Fluorimetry ([6]; scanning fluorimetry with PCA): 5.7±2.0%
